Test results published in ChEMBL document CHEMBL4414643, “Pharmacokinetics of Phytocannabinoid Acids and Anticonvulsant Effect of Cannabidiolic Acid in a Mouse Model of Dravet Syndrome” (J Nat Prod, 2019).
Active and inactive are the calls of the source.

What was measured:
[1] = Ratio of drug level in anesthetized C57BL/6J mouse brain to plasma at 10 mg/kg, ip administered as single dose measured upto 240 mins by LC-MS/MS analysis; type: ADME, organism-based; details: read-out: BPR
Summary of the method: (§1)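 Male and female mice (C57BL/6J or C57BL/6J x 129 F1), postnatal days 21-28, single i.p. injection at 10 mL/kg in vegetable oil or ethanol–Tween 80–saline (1:1:18). Blood taken by cardiac puncture under isoflurane at time points 15–240 min. Plasma and PBS brain homogenate extracted with ice-cold acetonitrile, diazepam internal standard, quantified by LC-MS/MS. Mean concentrations per time point (n = 3-5); noncompartmental analysis.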

[2] = Cmax in anesthetized C57BL/6J mouse plasma at 10 mg/kg, ip administered as single dose measured upto 240 mins by LC-MS/MS analysis; type: ADME, organism-based; design: dose 10 mg/kg, route intraperitoneal; summary of the method: as §1
[3] = Cmax in anesthetized C57BL/6J mouse brain at 10 mg/kg, ip administered as single dose measured upto 240 mins by LC-MS/MS analysis; type: ADME, organism-based; design: dose 10 mg/kg, route intraperitoneal; details: in vivo, 4 h; summary of the method: as §1
[4] = Tmax in anesthetized C57BL/6J mouse plasma at 10 mg/kg, ip administered as single dose measured upto 240 mins by LC-MS/MS analysis; type: ADME, organism-based; summary of the method: as §1
[5] = Tmax in anesthetized C57BL/6J mouse brain at 10 mg/kg, ip administered as single dose measured upto 240 mins by LC-MS/MS analysis; type: ADME, organism-based; summary of the method: as §1
[6] = Half life in anesthetized C57BL/6J mouse plasma at 10 mg/kg, ip administered as single dose measured upto 240 mins by LC-MS/MS analysis; type: ADME, organism-based; summary of the method: as §1
[7] = Half life in anesthetized C57BL/6J mouse brain at 10 mg/kg, ip administered as single dose measured upto 240 mins by LC-MS/MS analysis; type: ADME, organism-based; summary of the method: as §1
[8] = AUC in anesthetized C57BL/6J mouse plasma at 10 mg/kg, ip administered as single dose measured upto 240 mins by LC-MS/MS analysis; type: ADME, organism-based; design: time < 4 hr, dose 10 mg/kg, route intraperitoneal; summary of the method: as §1
[9] = AUC in anesthetized C57BL/6J mouse brain at 10 mg/kg, ip administered as single dose measured upto 240 mins by LC-MS/MS analysis; type: ADME, organism-based; design: dose 10 mg/kg, time < 4 hr, route intraperitoneal; details: in vivo, 4 h; summary of the method: as §1
[10] = Cmax in anesthetized C57BL/6J mouse plasma at 10 mg/kg, ip administered as single dose measured upto 240 mins in presence of vegetable oil by LC-MS/MS analysis; type: ADME, organism-based; design: dose 10 mg/kg, route intraperitoneal; summary of the method: as §1
[11] = Cmax in anesthetized C57BL/6J mouse brain at 10 mg/kg, ip administered as single dose measured upto 240 mins in presence of vegetable oil by LC-MS/MS analysis; type: ADME, organism-based; design: dose 10 mg/kg, route intraperitoneal; details: in vivo, 4 h; summary of the method: as §1
[12] = Tmax in anesthetized C57BL/6J mouse plasma at 10 mg/kg, ip administered as single dose measured upto 240 mins in presence of vegetable oil by LC-MS/MS analysis; type: ADME, organism-based; summary of the method: as §1
[13] = Tmax in anesthetized C57BL/6J mouse brain at 10 mg/kg, ip administered as single dose measured upto 240 mins in presence of vegetable oil by LC-MS/MS analysis; type: ADME, organism-based; summary of the method: as §1
[14] = Half life in anesthetized C57BL/6J mouse plasma at 10 mg/kg, ip administered as single dose measured upto 240 mins in presence of vegetable oil by LC-MS/MS analysis; type: ADME, organism-based; summary of the method: as §1
[15] = Half life in anesthetized C57BL/6J mouse brain at 10 mg/kg, ip administered as single dose measured upto 240 mins in presence of vegetable oil by LC-MS/MS analysis; type: ADME, organism-based; summary of the method: as §1
[16] = AUC in anesthetized C57BL/6J mouse plasma at 10 mg/kg, ip administered as single dose measured upto 240 mins in presence of vegetable oil by LC-MS/MS analysis; type: ADME, organism-based; design: time < 4 hr, dose 10 mg/kg, route intraperitoneal; summary of the method: as §1
[17] = AUC in anesthetized C57BL/6J mouse brain at 10 mg/kg, ip administered as single dose measured upto 240 mins in presence of vegetable oil by LC-MS/MS analysis; type: ADME, organism-based; design: dose 10 mg/kg, time < 4 hr, route intraperitoneal; details: in vivo, 4 h; summary of the method: as §1
[18] = Ratio of drug level in anesthetized C57BL/6J mouse brain to plasma at 5 mg/kg, ip administered as single dose measured upto 240 mins in presence of vegetable oil by LC-MS/MS analysis; type: ADME, organism-based; details: read-out: BPR
[19] = Ratio of drug level in anesthetized C57BL/6J mouse brain to plasma at 5 mg/kg, ip administered as single dose measured upto 240 mins in presence of tween-80 by LC-MS/MS analysis; type: ADME, organism-based; details: read-out: BPR
[20] = Cmax in anesthetized C57BL/6J mouse plasma at 10 mg/kg, ip administered as single dose measured upto 240 mins in presence of tween-80 by LC-MS/MS analysis; type: ADME, organism-based; design: dose 10 mg/kg, route intraperitoneal; summary of the method: as §1
[21] = Cmax in anesthetized C57BL/6J mouse brain at 10 mg/kg, ip administered as single dose measured upto 240 mins in presence of tween-80 by LC-MS/MS analysis; type: ADME, organism-based; design: dose 10 mg/kg, route intraperitoneal; details: in vivo, 4 h; summary of the method: as §1
[22] = Tmax in anesthetized C57BL/6J mouse plasma at 10 mg/kg, ip administered as single dose measured upto 240 mins in presence of tween-80 by LC-MS/MS analysis; type: ADME, organism-based; summary of the method: as §1
[23] = Tmax in anesthetized C57BL/6J mouse brain at 10 mg/kg, ip administered as single dose measured upto 240 mins in presence of tween-80 by LC-MS/MS analysis; type: ADME, organism-based; summary of the method: as §1
[24] = Half life in anesthetized C57BL/6J mouse plasma at 10 mg/kg, ip administered as single dose measured upto 240 mins in presence of tween-80 by LC-MS/MS analysis; type: ADME, organism-based; summary of the method: as §1
[25] = Half life in anesthetized C57BL/6J mouse brain at 10 mg/kg, ip administered as single dose measured upto 240 mins in presence of tween-80 by LC-MS/MS analysis; type: ADME, organism-based; summary of the method: as §1
[26] = AUC in anesthetized C57BL/6J mouse plasma at 10 mg/kg, ip administered as single dose measured upto 240 mins in presence of tween-80 by LC-MS/MS analysis; type: ADME, organism-based; design: dose 10 mg/kg, time < 4 hr, route intraperitoneal; summary of the method: as §1
[27] = AUC in anesthetized C57BL/6J mouse brain at 10 mg/kg, ip administered as single dose measured upto 240 mins in presence of tween-80 by LC-MS/MS analysis; type: ADME, organism-based; design: dose 10 mg/kg, time < 4 hr, route intraperitoneal; details: in vivo, 4 h; summary of the method: as §1
[28] = Drug uptake in plasma of anesthetized C57BL/6J mouse at 10 mg/kg, ip by LC-MS/MS analysis; type: ADME, organism-based; details: in vivo
Summary of the method: (§2)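 Mice aged 21-28 days postnatal received one i.p. dose (10 mL/kg), and plasma and brain were sampled at 15–240 min. Decarboxylated neutral cannabinoids were measured by LC-MS/MS against known standards, alongside the parent acid.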

[29] = Drug metabolism in brain of anesthetized C57BL/6J mouse at 10 mg/kg, ip by LC-MS/MS analysis; type: ADME, organism-based; details: in vivo; summary of the method: as §2
[30] = Dissociation constant, pKa of compound; type: physicochemical
[31] = Partition coefficient, log P of compound; type: physicochemical; details: octanol/water
Mus musculus [32] = assay: Anticonvulsant activity against hyperthermia-induced seizure in Scn1aRX/+ mouse model of Dravet syndrome assessed as increase in generalized tonic-clonic seizure temperature threshold at 10 to 30 mg/kg, ip administered as single dose measured by RET-3 rectal probe; type: functional, organism-based
Mus musculus [33] = assay: Anticonvulsant activity against hyperthermia-induced seizure in ip administered Scn1aRX/+ mouse model of Dravet syndrome assessed as effective dose causing increase in generalized tonic-clonic seizure temperature threshold measured by RET-3 rectal probe; type: functional
[34] = Drug metabolism in plasma of anesthetized C57BL/6J mouse assessed as decrease in decarboxylation of parent compound at 10 mg/kg, ip by LC-MS/MS analysis; type: ADME, organism-based; details: in vivo; summary of the method: as §2
[35] = Drug metabolism in brain of anesthetized C57BL/6J mouse assessed as decrease in decarboxylation of parent compound at 10 mg/kg, ip by LC-MS/MS analysis; type: ADME, organism-based; details: in vivo; summary of the method: as §2
[36] = Drug uptake in plasma of anesthetized C57BL/6J mouse assessed as purity of compound at 10 mg/kg, ip by LC-MS/MS analysis; type: ADME, organism-based; details: in vivo; summary of the method: as §2

In the case of `C=C(C)[C@@H]1CCC(C)=C[C@H]1c1c(O)cc(CCCCC)c(C(=O)O)c1O` [CANNABIDIOLIC ACID], the Kp at 4 h [1] is reported as 0.04, the Cmax [2] is reported as 29600 ng/mL and the Cmax [3] is reported as 2 ng/mg. For the same compound, the Tmax [4] was 30 min, the Tmax [5] was 45 min and the half-life [6] was 92 min. For the same compound, the half-life [7] was 41 min, the AUC at 4 h [8] was 78300 ng·h/mL and the AUC [9] was 183 µg·min/g. For the same compound, the Cmax [10] was 29600 ng/mL, the Cmax [11] was 2 ng/mg and the Tmax [12] was 30 min. It also gave a Tmax [13] of 45 min, a half-life [14] of 92 min and a half-life [15] of 41 min. It also gave an AUC at 4 h [16] of 78300 ng·h/mL, an AUC [17] of 183 ng·min/g and a Kp at 4 h [18] of 0.04. For the same compound, the Kp at 4 h [19] was 1.9, the Cmax [20] was 17600 ng/mL and the Cmax [21] was 13.2 ng/mg. It also gave a Tmax [22] of 15 min, a Tmax [23] of 30 min and a half-life [24] of 55 min. The half-life [25] was 67 min, the AUC at 4 h [26] was 9970 ng·h/mL and the AUC [27] was 1142 ng·min/g. For the same compound, the Drug uptake [28] was 0.5%, the Drug metabolism [29] was “Metabolite_Notdetected” and the pKa [30] was 2.91. The logP [31] was 6.63 and the Activity (Mus musculus [32]) was “Active”.

Compound `C=C(C)[C@@H]1CCC(C)=C[C@H]1c1c(O)cc(CCCCC)cc1O` [CANNABIDIOL] has an ED (Mus musculus [33]) of 100 mg/kg.

Work on `CCCCCc1cc(O)c(C/C=C(\C)CCC=C(C)C)c(O)c1C(=O)O` [CANNABIGEROLIC ACID] yielded a Kp at 4 h [1] of 0.02, a Cmax [2] of 63500 ng/mL and a Cmax [3] of 2.3 ng/mg. For the same compound, the Tmax [4] was 45 min, the Tmax [5] was 30 min and the half-life [6] was 62 min. It also gave a half-life [7] of 31 min, an AUC at 4 h [8] of 99300 ng·h/mL and an AUC [9] of 94 µg·min/g. For the same compound, the pKa [30] was 2.92, the logP [31] was 7.35 and the Drug metabolism [34] was “Metabolite_Notdetected”. The Drug metabolism [35] was “Metabolite_Notdetected”.

In the case of `CCCCCc1cc2c(c(O)c1C(=O)O)[C@@H]1C=C(C)CC[C@H]1C(C)(C)O2` [DELTA9-TETRAHYDROCANNABINOLIC ACID A], the Cmax [2] is reported as 2800 ng/mL, the Cmax ([3]; BLD = below limit of detection) is reported as “Bld” and the Tmax [4] is reported as 15 min. For the same compound, the half-life [6] was 67 min, the AUC at 4 h [8] was 5030 ng·h/mL and the Cmax [10] was 2800 ng/mL. For the same compound, the Cmax ([11]; BLD = below limit of detection) was “Bld”, the Tmax [12] was 15 min and the half-life [14] was 67 min. The AUC at 4 h [16] was 5030 ng·h/mL, the Cmax [20] was 6900 ng/mL and the Cmax ([21]; BLD = below limit of detection) was “Bld”. For the same compound, the Tmax [22] was 15 min, the half-life [24] was 33 min and the AUC at 4 h [26] was 5630 ng·h/mL. The Drug uptake [28] was 1%, the Drug metabolism [29] was “Metabolite_Notdetected” and the Drug uptake [36] was 95%. It also gave a pKa [30] of 2.89 and a logP [31] of 6.25.
